Test results as given in publication PMC13435124 (The FASEB Journal, 2026).
Counter-ions that a name gives are not always drawn.

Test system: Nrf2 activation in KeratinoSens cells
Assay: KeratinoSens reporter gene assay
Type: cell-based
Conditions: 6 h
Outline: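 KeratinoSens ARE-luciferase cells (passage ≤22) plated at 1.0 × 10^4 per well in triplicate; after 24 h switched to DMEM with 1% FBS, no geneticin. Wortmannin 500 nM added 1 h before test compound at 250 μM; DMF 50 μM as positive control; DMSO ≤0.1%. After 6 h, Alamar Blue (4 h, 37°C), then luciferase read as fold over DMSO. Three independent experiments in triplicate.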

Compound | Nrf2 activation (luciferase induction) (Iso 250 μM, DMF 50 μM) | effect on Iso-induced Nrf2 activation (Wortmannin 500 nM added 1 h before Iso 250 μM)
COC(=O)/C=C/C(=O)OC [DMF, Dimethyl fumarate] | induced Nrf2 activation | 
COC[C@H]1OC(=O)c2coc3c2[C@@]1(C)C1=C(C3=O)[C@@H]2CCC(=O)[C@@]2(C)C[C@H]1OC(C)=O [Wortmannin] |  | partially inhibited
